This is an account of results in ChEMBL document CHEMBL1806357, “A regioselective synthesis of some new pyrazol-1'-ylpyrazolo[1,5-a]pyrimidines in aqueous medium and their evaluation as antimicrobial agents” (2011).

≈ marks a conversion by molar mass, not a printed value.

Test [1] deals with Bacillus cereus. The test can be described thus: Antibacterial activity against Bacillus cereus ATCC 11778 at 4 ug/ml after 24 hrs by agar-well diffusion technique. It counts as functional, organism-based. A digest of the protocol: (§1)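 Agar-well diffusion. Bacteria were kept at 5–8 °C on Brain Heart Infusion agar. Inocula came from 24 h cultures adjusted to 0.5 McFarland (1 × 10^6 CFU/ml). 100 µl was seeded into 20 ml molten Mueller Hinton agar. 6 mm wells received 100 µl of sample, with gentamicin standard at 4 µg/ml and DMSO as negative control. Plates ran 24 h at 37 ± 1 °C; inhibition zone diameter in mm.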
For orientation: A growth-free zone around the sample is the usual read-out of agar diffusion tests.

Test [2] concerns Pseudomonas aeruginosa. The test can be described thus: Antibacterial activity against Pseudomonas aeruginosa ATCC 25668 after 24 hrs by broth microdilution method. The class given is functional.
For test [3], the system named is Escherichia coli. The test can be described thus: Antibacterial activity against Escherichia coli ATCC 8739 at 4 ug/ml after 24 hrs by agar-well diffusion technique. It counts as functional, organism-based. The essentials:
as §1

Test [4] deals with Staphylococcus aureus. The test can be described thus: Antibacterial activity against Staphylococcus aureus ATCC 9144 after 24 hrs by broth microdilution method. It counts as functional. (In general: Dilution methods test growth across graded concentrations, often in twofold steps.)
For test [5], the system named is Bacillus cereus. The test can be described thus: Antibacterial activity against Bacillus cereus ATCC 11778 after 24 hrs by broth microdilution method. It counts as functional.
Test [6] concerns Staphylococcus aureus. The test can be described thus: Antibacterial activity against Staphylococcus aureus ATCC 9144 at 4 ug/ml after 24 hrs by agar-well diffusion technique. It counts as functional, organism-based. A digest of the protocol: as §1
For test [7], the system named is Pseudomonas aeruginosa. The test can be described thus: Antibacterial activity against Pseudomonas aeruginosa ATCC 25668 at 4 ug/ml after 24 hrs by agar-well diffusion technique. The class given is functional, organism-based. The essentials: as §1
Test [8] deals with Escherichia coli. The test can be described thus: Antibacterial activity against Escherichia coli ATCC 8739 after 24 hrs by broth microdilution method. The class given is functional.
The test system of test [9] is Pseudomonas aeruginosa. The test can be described thus: Antibacterial activity against Pseudomonas aeruginosa ATCC 25668 at 2 mg/ml after 24 hrs by agar-well diffusion technique. It counts as functional. The conditions noted are these: ATCC 25668, 24 h, read-out: DIZ. The essentials:
(§2)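 Agar-well diffusion used MHA seeded with 24 h cultures at 0.5 McFarland (1 × 10^6 CFU/ml). 100 µl of compound (2 mg/ml in DMSO, filter-sterilized) went into each 6 mm well. Plates were incubated upright at 37 ± 1 °C for 24 h, and the inhibition zone diameter was measured in mm. DMSO was the negative control. Values are the mean of three replicates.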

Test [10] has as its system Staphylococcus aureus. The test can be described thus: Antibacterial activity against Staphylococcus aureus ATCC 9144 at 2 mg/ml after 24 hrs by agar-well diffusion technique. It counts as functional. The conditions noted are these: ATCC 9144, 24 h, read-out: DIZ. A digest of the protocol: as §2
Test [11] relates to Escherichia coli. The test can be described thus: Antibacterial activity against Escherichia coli ATCC 8739 at 2 mg/ml after 24 hrs by agar-well diffusion technique. It counts as functional. The conditions noted are these: ATCC 8739, 24 h, read-out: DIZ. The essentials:
as §2

The subject of test [12] is Bacillus cereus. The test can be described thus: Antibacterial activity against Bacillus cereus ATCC 11778 at 2 mg/ml after 24 hrs by agar-well diffusion technique. It counts as functional. The conditions noted are these: ATCC 11778, 24 h, read-out: DIZ. A digest of the protocol:
as §2

The test system of test [13] is Escherichia coli. The test can be described thus: Antibacterial activity against Escherichia coli ATCC 8739 at 1 mg/ml after 24 hrs by agar-well diffusion technique. The class given is functional. The conditions noted are these: ATCC 8739, 24 h, read-out: DIZ.
In test [14] the test system is Staphylococcus aureus. The test can be described thus: Antibacterial activity against Staphylococcus aureus ATCC 9144 at 1 mg/ml after 24 hrs by agar-well diffusion technique. The conditions noted are these: ATCC 9144, 24 h, read-out: DIZ. The class given is functional.
Test [15] concerns Bacillus cereus. The test can be described thus: Antibacterial activity against Bacillus cereus ATCC 11778 at 1 mg/ml after 24 hrs by agar-well diffusion technique. It counts as functional. The conditions noted are these: ATCC 11778, 24 h, read-out: DIZ.
In test [16] the test system is Pseudomonas aeruginosa. The test can be described thus: Antibacterial activity against Pseudomonas aeruginosa ATCC 25668 at 1 mg/ml after 24 hrs by agar-well diffusion technique. It counts as functional. The conditions noted are these: ATCC 25668, 24 h, read-out: DIZ.
For test [17], the system named is Alternaria alternata. The test can be described thus: Antifungal activity against Alternaria alternata at 10 ug/ml after 7 days by poisoned food technique relative to control. It counts as functional. The essentials: (§3)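 Poisoned food technique with soil-isolated fungi on PDA. Compound from a 1 mg/ml DMSO stock was added to molten agar at 40 ± 2 °C to give 10, 50, 100 or 200 µg/ml. A 6 mm mycelial disc from a 6-day culture was placed centrally, and plates were held at 28 ± 1 °C. Radial growth was measured after 7 days, and % inhibition was calculated against PDA/DMSO control, in triplicate.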

Test [18] has as its system Aspergillus terreus. The test can be described thus: Antifungal activity against Aspergillus terreus at 10 ug/ml after 7 days by poisoned food technique relative to control. The class given is functional. The essentials: as §3
Test [19] deals with Helminthosporium. The test can be described thus: Antifungal activity against Helminthosporium sp. at 200 ug/ml after 7 days by poisoned food technique relative to control. It counts as functional. A digest of the protocol: as §3
The subject of test [20] is Aspergillus terreus. The test can be described thus: Antifungal activity against Aspergillus terreus at 50 ug/ml after 7 days by poisoned food technique relative to control. It counts as functional. The essentials:
as §3

For test [21], the system named is Aspergillus terreus. The test can be described thus: Antifungal activity against Aspergillus terreus at 200 ug/ml after 7 days by poisoned food technique relative to control. The class given is functional. A digest of the protocol: as §3
Test [22] concerns Fusarium oxysporum. The test can be described thus: Antifungal activity against Fusarium oxysporum at 200 ug/ml after 7 days by poisoned food technique relative to control. The class given is functional. The essentials: as §3
The test system of test [23] is Helminthosporium. The test can be described thus: Antifungal activity against Helminthosporium sp. at 50 ug/ml after 7 days by poisoned food technique relative to control. The class given is functional. The essentials:
as §3

In test [24] the test system is Alternaria alternata. The test can be described thus: Antifungal activity against Alternaria alternata at 50 ug/ml after 7 days by poisoned food technique relative to control. It counts as functional. The essentials:
as §3

Test [25] relates to Alternaria alternata. The test can be described thus: Antifungal activity against Alternaria alternata at 100 ug/ml after 7 days by poisoned food technique relative to control. The class given is functional. A digest of the protocol:
as §3

The test system of test [26] is Fusarium oxysporum. The test can be described thus: Antifungal activity against Fusarium oxysporum at 100 ug/ml after 7 days by poisoned food technique relative to control. It counts as functional. A digest of the protocol: as §3
In test [27] the test system is Helminthosporium. The test can be described thus: Antifungal activity against Helminthosporium sp. at 10 ug/ml after 7 days by poisoned food technique relative to control. It counts as functional. A digest of the protocol: as §3
Test [28] relates to Fusarium oxysporum. The test can be described thus: Antifungal activity against Fusarium oxysporum at 10 ug/ml after 7 days by poisoned food technique relative to control. The class given is functional. A digest of the protocol: as §3
Test [29] deals with Fusarium oxysporum. The test can be described thus: Antifungal activity against Fusarium oxysporum at 50 ug/ml after 7 days by poisoned food technique relative to control. It counts as functional. A digest of the protocol:
as §3

The test system of test [30] is Helminthosporium. The test can be described thus: Antifungal activity against Helminthosporium sp. at 100 ug/ml after 7 days by poisoned food technique relative to control. It counts as functional. The essentials: as §3
The test system of test [31] is Alternaria alternata. The test can be described thus: Antifungal activity against Alternaria alternata at 200 ug/ml after 7 days by poisoned food technique relative to control. It counts as functional. A digest of the protocol: as §3
Test [32] relates to Aspergillus terreus. The test can be described thus: Antifungal activity against Aspergillus terreus at 100 ug/ml after 7 days by poisoned food technique relative to control. It counts as functional. The essentials: as §3

For orientation: MIC means the lowest concentration found to suppress growth. A lower MIC goes with a more susceptible organism. Take GENTAMICIN: the inhibition zone (IZ) with Bacillus cereus [1] is 14 mm; in the test on Escherichia coli [3] it was 24 mm; with Staphylococcus aureus [6] it was 14 mm; in the test with Pseudomonas aeruginosa [7], 12 mm. Further, the MIC against Pseudomonas aeruginosa [2] was found to be 2 µg/mL; against Staphylococcus aureus [4] it was 2 µg/mL; in the test with Bacillus cereus [5] it was 4 µg/mL; with Escherichia coli [8], 4 µg/mL.

For `Cc1cc(-c2cccs2)n2nc(-n3nc(C)cc3-c3cccs3)cc2n1`, the zone of inhibition at 2000 µg/mL in the test with Pseudomonas aeruginosa [9], with Staphylococcus aureus [10], in the test on Escherichia coli [11] and in the test on Bacillus cereus [12] was 8 mm in each case. In addition, the MIC against Pseudomonas aeruginosa [2] (ATCC 25668, 24 h) is 200 µg/mL (≈ 530 µM); against Staphylococcus aureus [4] (ATCC 9144, 24 h), 200 µg/mL (≈ 530 µM); against Bacillus cereus [5] (ATCC 11778, 24 h), over 200 µg/mL; with Escherichia coli [8] (ATCC 8739, 24 h), 200 µg/mL (≈ 530 µM).

As to `Cc1nn(-c2cc3nc(C)c4c(n3n2)CCC4)c2c1CCC2`, the zone of inhibition at 2000 µg/mL with Pseudomonas aeruginosa [9], in the test with Staphylococcus aureus [10], in the test with Escherichia coli [11] and in the test with Bacillus cereus [12] was 7 mm in each case. The MIC with Pseudomonas aeruginosa [2] (ATCC 25668, 24 h) is over 400 µg/mL; against Staphylococcus aureus [4] (ATCC 9144, 24 h) it was 400 µg/mL (≈ 1360 µM); with Bacillus cereus [5] (ATCC 11778, 24 h), 400 µg/mL (≈ 1360 µM); against Escherichia coli [8] (ATCC 8739, 24 h), over 400 µg/mL.

Take `CC(=O)NC[C@H]1CN(c2ccc(N3CCOCC3)c(F)c2)C(=O)O1` [LINEZOLID]: the zone of inhibition at 1000 µg/mL with Escherichia coli [13] came out at 12 mm; in the test with Staphylococcus aureus [14], 18 mm; in the test on Bacillus cereus [15] it was 10 mm; with Pseudomonas aeruginosa [16] it was 8.5 mm. The MIC with Pseudomonas aeruginosa [2] (ATCC 25668, 24 h) is over 100 µg/mL; in the test on Bacillus cereus [5] (ATCC 11778, 24 h), over 100 µg/mL; against Escherichia coli [8] (ATCC 8739, 24 h) it was over 100 µg/mL.

Turning to `Cc1cc(-c2ccc(Cl)cc2)n2nc(-n3nc(C)cc3-c3ccc(Cl)cc3)cc2n1`, the zone of inhibition at 2000 µg/mL with Pseudomonas aeruginosa [9] came out at 10 mm; in the test with Staphylococcus aureus [10], 9 mm; in the test on Escherichia coli [11] it was 13 mm; in the test with Bacillus cereus [12], 13 mm. The MIC in the test on Pseudomonas aeruginosa [2] (ATCC 25668, 24 h) is 100 µg/mL (≈ 230 µM); against Staphylococcus aureus [4] (ATCC 9144, 24 h), 100 µg/mL (≈ 230 µM); in the test on Bacillus cereus [5] (ATCC 11778, 24 h) it was 50 µg/mL (≈ 115 µM); with Escherichia coli [8] (ATCC 8739, 24 h) it was 25 µg/mL (≈ 57.6 µM). Moreover, the Activity in the test on Alternaria alternata [17] amounted to 0%; in the test on Aspergillus terreus [18], 0%; in the test on Helminthosporium [19], 36.6%; in the test with Aspergillus terreus [20], 0%; in the test on Aspergillus terreus [21] it was 12.5%; in the test with Fusarium oxysporum [22], 16.3%. In addition, the Activity in the test with Helminthosporium [23] is reported as 15.5%; in the test with Alternaria alternata [24], 0%; with Alternaria alternata [25], 0%; in the test on Fusarium oxysporum [26], 9.8%; in the test on Helminthosporium [27], 11.1%; with Fusarium oxysporum [28], 1.63%. Further, the Activity was 3.27% in the test with Fusarium oxysporum [29], 17.7% with Helminthosporium [30], 0% in the test with Alternaria alternata [31] and 2.5% in the test on Aspergillus terreus [32].
